The list is not random: actives were taken first. Their share in the collection is about 2.7%.
PLAP activator = human PLAP activation; purified PLAP enzyme, luminescent substrate read-out; active compounds read high; 1.2% of 96,000 active; activation fold at 20 µM; AID 696; in the data active means activation fold above about 2
Target sequence (P05187 whole entry, looked up): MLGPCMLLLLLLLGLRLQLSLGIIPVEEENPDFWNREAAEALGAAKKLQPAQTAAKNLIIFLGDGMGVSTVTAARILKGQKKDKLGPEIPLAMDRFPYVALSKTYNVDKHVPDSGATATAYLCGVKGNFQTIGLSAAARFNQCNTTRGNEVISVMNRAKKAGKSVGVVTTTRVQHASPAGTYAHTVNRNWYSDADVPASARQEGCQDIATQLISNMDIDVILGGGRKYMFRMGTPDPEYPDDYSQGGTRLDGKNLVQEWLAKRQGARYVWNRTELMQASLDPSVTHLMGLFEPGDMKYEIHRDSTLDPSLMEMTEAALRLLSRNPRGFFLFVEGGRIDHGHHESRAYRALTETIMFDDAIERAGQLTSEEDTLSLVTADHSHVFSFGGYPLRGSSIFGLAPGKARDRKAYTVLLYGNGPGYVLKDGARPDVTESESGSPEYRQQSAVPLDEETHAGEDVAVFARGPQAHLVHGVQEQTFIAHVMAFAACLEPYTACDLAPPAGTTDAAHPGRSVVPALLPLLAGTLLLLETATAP
PLK1 kinase inh = inhibitors of human PLK1 kinase. P53350. recombinant PLK1 kinase, TR-FRET peptide phosphorylation. inhibition, % at 10 µM. 0.53% of 97,000 active. AID 619;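 active means inhibition of 50% or more in the single-concentration screen; inactive means inhibition below 50%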;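 further: 0% = DMSO max control and 100% = H-89 dihydrochloride min control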
PTPN22 inh 2 = LYP (human) phosphatase inhibition; Q9Y2R2; recombinant LYP catalytic domain, DiFMUP fluorescence; inhibition, % at 2 µM; 0.21% of 96,000 active; AID 640;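 active means inhibition at 2 µM at or above a set limit, the screen mean plus 3 SD, cut at about 24% in these data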;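 further: 0% = DMSO with enzyme and 100% = enzyme fully blocked by orthovanadate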
Rev-RRE block = inhibitors of HIV-1 Rev-RRE RNA interaction; inhibition, % at 8 µM; AID 704; 0.79% of 97,000 active; P05866; Rev peptide-RRE RNA binding, FRET;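 active means inhibition above the screen-wide mean plus 3 SD, cut at about 35% in these data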;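 further: 0% = median DMSO wells and 100% = median Neomycin B control wells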
Target sequence (P05866 whole entry, looked up): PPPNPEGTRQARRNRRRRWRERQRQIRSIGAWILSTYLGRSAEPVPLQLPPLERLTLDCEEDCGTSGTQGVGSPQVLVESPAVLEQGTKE
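Test system – labelled RRE RNA duplex and labelled Rev peptide · Signal – fluorescein-to-Cy5 FRET, 480 nm excitation · Evaluation – % inhibition of FRET ratio versus controls · Benchmarks – DMSO low control, neomycin B high control · Incubation – 5 min RNA-compound premix plus 15 min binding step, 25 °C · Medium – HEPES pH 7.5 salt buffer with EDTA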
PTPN22 act = activators of human LYP (PTPN22) phosphatase; Q9Y2R2; recombinant LYP, DiFMUP fluorescence; 0 = plate median, 100 = signal doubled; activation, % at 2 µM; 0.11% of 96,000 active; AID 697;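 active means activation at 2 µM above a set limit, the mean plus 5 SD, cut at about 37% in these data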
PLK1 PBD inh = Plk1 (human) PBD binding inhibition. Plk1 PBD phosphopeptide binding, fluorescence polarization. inhibition, %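 (tested at about 20 µM)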. 0.13% of 97,000 active. AID 693; in the data active means inhibition above about 34%, passing the limit was not always enough
* hit, by the source's call; · = no result given; [ ] = another dose, or the depositor's remark.

SMILES	PLAP activator	PLK1 kinase inh	PTPN22 inh 2	Rev-RRE block	PTPN22 act	PLK1 PBD inh
O=C(N/N=C/c1ccc(-c2cccc(C(F)(F)F)c2)o1)c1cccc(F)c1	1.1	-11.2	5.2	15.0	0.1	24.4
Brc1ccc(Oc2ncc(CN3CCN(c4ccccc4)CC3)s2)cc1	1.4	-10.9	-0.9	13.4	1.9	-11.6
Cc1ccc2nc3sc(C(=O)N4CCOCC4)c(N)c3cc2c1	1	-6.3	-12.2	11.0	12.2	7.8
Cc1cccc(N2CCN(C(=O)CCc3nc4ccccc4[nH]3)CC2C)c1 (stereo not given)	2.2*	-4.5	-10.6	6.0	7.1	14.3
Cc1cccc(NC(=O)c2ccc3ccccc3n2)c1C	1.1	-6.7	-2.7	19.1	4.9	-12.6
O=c1cc(CO)oc(CN2CCN(c3cccc(C(F)(F)F)c3)CC2)c1O	2.2*	1.4	0.7	-0.8	0.5	-9.5
Cc1ccccc1NC(=O)c1ccc2c(c1)C(=O)N(CCC(C)C)C2=O	0.8	-27.5	-0.5	8.0	1.2	1.2
Cc1cccc(Nc2nnc(SCc3cn4ccsc4n3)s2)c1	2.1*	11.9	-1.1	7.4	1.0	5.7
CCSC1=N/C(=C\c2ccc(C(=O)O)cc2)C(=O)S1	0.9	-9.1	-3.1	5.9	2.4	-2.4
CCCC1(C(=O)O)NC(c2ccccc2O)C2C(=O)N(c3cccc(Cl)c3)C(=O)C21 (stereo not given)	2.4*	-12.8	-4.5	·	2.8	-15.4
Cn1cnnc1SC1CCCCC1NS(=O)(=O)c1ccc(Cl)cc1 (stereo not given)	·	-15.2	1.8	1.8	-1.4	-1.7
COc1ccc2c(c1)C=C(C(=O)NCc1ccc(Cl)cc1)CO2	0.6	2.2	1.0	0.9	5.4	14.9
O=C(c1ccco1)N(Cc1ccc([N+](=O)[O-])cc1)c1ccc(Cl)cc1	0.9	-1.0	7.8	5.5	-3.2	3.6
O=C1CC(c2ccccc2)n2nc(NS(=O)(=O)c3ccccc3)nc2N1 (stereo not given)	2*	-12.6	3.3	2.2	-6.6	-28.2
Cn1c(SCC(=O)Nc2ccc3nc(SCC(=O)N4CCCC4)sc3c2)nnc1-c1ccccc1	1.6	-6.5	12.2	1.2	-10.4	11.4
Cc1cccc(OCCC(=O)NCC(c2ccccc2)N(C)C)c1 (stereo not given)	1.1	-6.2	-6.6	0.2	6.6	2.4
O=C(CSc1nc2ccccc2c(=O)[nH]1)N1CCOCC1	1	·	·	·	·	·
CCN1C(=O)/C(=C/C=C2/SCCN2C)SC1=S	1	-29.2	9.9	129.2*[fluorescence artefact?]	-7.5	-101.3
O=c1nc(N2CCCCC2)nc(Nc2ccccc2)[nH]1	2.3*	-15.7	5.0	-4.1	-5.5	1.7
COc1ccc(S(=O)(=O)Cc2ccc(C(=O)NCc3ccccn3)o2)cc1	1	68.3*	·	8.8	·	3.4
Cc1ccccc1-c1nc(CS(=O)CC(=O)NCCN2CCOCC2)c(C)o1 (stereo not given)	1.4	-0.2	-7.4	-0.7	4.3	-23.5
O=C(NC(=O)c1ccccc1)OCC1CCCN2CCCCC12 (stereo not given)	0.9	-3.4	-4.2	4.1	1.2	-12.3
CCOC(=O)Cc1nnc(NC(=O)COc2ccc(OC)cc2)s1	1.3	-9.6	9.2	2.7	-7.1	-11.9
O=C1/C(=C/c2ccccc2)NC(=S)N1C(c1ccccc1)c1ccccc1	1.4	-4.9	3.4	18.9	-0.5	13.1
CCNC(=S)NNC(=O)c1cc(CC(C)C)nc2ccccc12	2.3*	-8.4	-12.9	-5.7	15.8	-18.8
SMILES	PLAP activator	PLK1 kinase inh	PTPN22 inh 2	Rev-RRE block	PTPN22 act	PLK1 PBD inh
O=C(NCC1CCCO1)c1csc2c1CCCCC2 (stereo not given)	1	-6.2	0.7	1.3	-0.9	-4.5
O=C(O)C(=O)/C(=C\c1ccccc1)c1ccc2ccccc2n1	1	-13.2	-9.4	77.7*	6.2	-19.1
COCc1[nH]nc2c1C1(C(=O)N(C)c3ccccc31)C(C#N)=C(N)O2 (stereo not given)	1	1.7	-0.9	3.4	-0.5	17.8
CCOC(=O)c1sc2cccc(F)c2c1N	0.8	-19.6	3.0	0.5	-5.8	21.5
CSc1nc2ccccc2n1CC(=O)Nc1c(C)n(C)n(-c2ccccc2)c1=O	1	4.3	6.4	9.0	-7.3	5.0
Cc1cc(C(=O)N/N=C/c2cccc([N+](=O)[O-])c2)c(C)o1	0.8	-4.7	4.0	-3.0	-2.3	-43.1
CCOC(=O)C1=C(C)N(c2ccc(C)c(C)c2)C(=O)/C1=C\c1ccco1	0.9	0.3	4.0	7.7	-4.6	11.9
N#C/C(=C/c1ccc(N2CCCC2)c([N+](=O)[O-])c1)c1nc2ccccc2[nH]1	0.8	-6.2	11.7	45.0*	-6.7	-40.0
N#C/C(=C/c1ccc(N2CCOCC2)o1)c1ccc(Cl)cc1	1.1	-6.0	13.4	112.6*[fluorescence artefact?]	-10.5	-126.8
Cc1sc2nc(CN3CCCC3)nc(N3CCC(C(N)=O)CC3)c2c1C	2*	-3.8	0.1	-8.5	0.5	14.9
COc1ccc(OC)c2c1C(=O)c1ccccc1C2=O	0.7	-13.6	5.7	75.1*[fluorescence artefact?]	-2.9	31.6
COC(=O)C(Nc1nccs1)(OC)C(F)(F)F (stereo not given)	1	-14.2	-1.0	22.0	2.3	-14.5
Cn1c(CSc2ncn[nH]2)nc2ccccc21	2.8*	-1.7	-2.5	4.0	-0.2	-21.3
CCOC(=O)c1sc(N)c(C#N)c1COC(=O)CNC(=O)c1ccccc1	0.8	-2.0	-5.3	50.7*	3.9	-31.6
N#Cc1c(-c2ccco2)cc(-c2cccnc2)nc1N	0.8	54.9*	-1.4	13.8	-1.4	35.7
COC(=O)c1[nH]c2ccc(C)cc2c1NS(=O)(=O)c1ccc(F)c(C)c1	1	-9.1	6.1	16.9	-8.1	-8.9
CCOc1ccc(N=C2NC(=O)S/C2=C\c2ccc(Cl)cc2)cc1	0.8	-11.2	25.8*	3.8	-21.7	13.7
Cc1cnn(CCC(=O)NNC(=S)Nc2ccc(F)cc2)c1	2.3*	-13.0	2.8	0.1	2.6	10.8
CN(C)CCn1c(NC(=O)c2ccc(Cl)cc2)nc2ccccc21	2.3*	-0.8	2.3	1.7	-0.1	7.6
N#CCCn1c(=S)[nH]c2ccccc21	2.6*	-10.5	0.1	6.3	-2.5	-36.5
Cc1cc(S(=O)(=O)Nc2c(C(=O)O)[nH]c3ccccc23)ccc1F	2*	-10.8	-2.3	0.2	1.2	6.7
Cc1cc(C)n2nc(SCc3nnc(SCc4ccccc4C)s3)nc2n1	1.5	-6.2	0.2	9.4	-0.2	-19.6
CC1C/C(=C/c2cccn2C)C(=O)/C(=C/c2cccn2C)C1 (stereo not given)	1.4	-12.4	11.3	135.8*[fluorescence artefact?]	-11.0	-209.8
COc1ccccc1CN1C(=O)[C@@H]2C(CC(N)=O)NC3(C(=O)Nc4c3ccc(Cl)c4C)[C@@H]2C1=O (stereo not given in full)	1.1	1.4	1.2	6.4	-1.8	27.7
COc1ccc(C2=NOC(C(=O)Nc3cccnc3)C2)cc1 (stereo not given)	1	-7.9	7.4	5.3	-6.8	-3.5

High-throughput results deposited in PubChem by several laboratories.
